Assay results taken from ChEMBL document CHEMBL3817827, “5-Substituted 3-chlorokenpaullone derivatives are potent inhibitors of Trypanosoma brucei bloodstream forms” (Bioorg Med Chem, 2016).
Calls of active or inactive are those of the source. No cut-off for these calls is given here.

System: Trypanosoma brucei
Experiment: Inhibition of Trypanosoma brucei recombinant His-tagged TryS expressed in Escherichia coli BL21 (DE3) assessed as residual enzyme activity by measuring inorganic phosphate release at 30 uM after 15 mins by malachite green dye based end-point assay
Conditions: not given
How it was run: (§1)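 His-tagged TryS expressed in E. coli BL21(DE3), Ni-NTA then gel filtration/ion exchange purified. Reaction buffer: 100 mM HEPES pH 7.4, 5 mM DTT, 10 mM MgSO4, 0.5 mM EDTA, 9 mM NaCl, 10% DMSO; 150 µM ATP, 2 mM spermidine; glutathione 0.05 (Tb), 0.57 (Tc), 0.25 mM (Li). Stopped at 15 min, malachite green phosphate read at 650 nm, blank-corrected versus DMSO; screen at 30 µM, IC50 if >50% inhibition.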

Activity	Structure (SMILES)
45.2%	O=C(CN1C(=O)Cc2c([nH]c3ccc(Br)cc23)-c2ccc(Cl)cc21)NCc1ccccc1
65.2%	O=C(CN1C(=O)Cc2c([nH]c3ccc(Br)cc23)-c2ccc(Cl)cc21)NCc1ccncc1
63.5%	O=C(CN1C(=O)Cc2c([nH]c3ccc(Br)cc23)-c2ccc(Cl)cc21)NCc1ccc(C(F)(F)F)cc1

More lines, now with the values behind:

Structure (SMILES)	Activity
O=C(CN1C(=O)Cc2c([nH]c3ccc(Br)cc23)-c2ccc(Cl)cc21)NCc1cccnc1	64.8%
CNCCNC(=O)CN1C(=O)Cc2c([nH]c3ccc(C(F)(F)F)cc23)-c2ccccc21	70%
O=C(CN1C(=O)Cc2c([nH]c3ccc(Br)cc23)-c2ccc(Cl)cc21)NCc1cccc(Cl)c1	55.9%

Target: Glycogen synthase kinase-3 (Sus scrofa) (UniProt B2LUN4+I6LNT8)
Experiment: Inhibition of porcine brain GSK-3alpha/beta at 10 uM using GS-1 as substrate after 30 mins by scintillation counting method
Conditions: not given
How it was run: (§2)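 Radiometric kinase assay with 15 µM ATP, 30 min at 30 °C in buffer A (10 mM MgCl2, 1 mM EGTA, 1 mM DTT, 25 mM Tris-HCl pH 7.5, 50 µg/mL heparin); BSA 0.15 mg/mL added except for CDK2. Substrates: histone H1 (CDK1, CDK2, CDK5), CDK7/9-Tide (CDK9), RS peptide (DYRK1A, CLK1), GS-1 (GSK-3). Stopped onto P81 paper, acid-washed, scintillation counted; activity as % of DMSO control.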

Structure (SMILES)	inhibition
O=C(CN1C(=O)Cc2c([nH]c3ccc(Br)cc23)-c2ccc(Cl)cc21)NCc1ccccc1	inactive

System: Trypanosoma brucei brucei
Experiment: Antitrypanosomal activity against bloodstream forms of Trypanosoma brucei brucei 427 stably transfected with pHD449 plasmid assessed as reduction in parasite viability after 24 hrs by propidium iodide staining based flow cytometry
Format: functional, organism-based
Conditions: Trypanosoma brucei, 427, 24 h

EC50	Structure (SMILES)
0.04 µM	O=C(CN1C(=O)Cc2c([nH]c3ccc(Br)cc23)-c2ccc(Cl)cc21)NCc1ccccc1
1.8 µM	O=C(CN1C(=O)Cc2c([nH]c3ccc(Br)cc23)-c2ccc(Cl)cc21)NCc1ccc(C(F)(F)F)cc1

The remaining lines, values behind:

Structure (SMILES)	EC50
CNCCNC(=O)CN1C(=O)Cc2c([nH]c3ccc(C(F)(F)F)cc23)-c2ccccc21	8.3 µM
O=C(CN1C(=O)Cc2c([nH]c3ccc(Br)cc23)-c2ccc(Cl)cc21)NCc1cccc(Cl)c1	1.1 µM

Target: CDK9/cyclin T1 (Homo sapiens) (UniProt O60563+P50750)
Experiment: Inhibition of human recombinant CDK9/cyclinT expressed in insect cells at 10 uM using CDK7/9-Tide as substrate after 30 mins by scintillation counting method
Conditions: not given
How it was run: as §2

Structure (SMILES)	inhibition
O=C(CN1C(=O)Cc2c([nH]c3ccc(Br)cc23)-c2ccc(Cl)cc21)NCc1ccccc1	inactive

System: not listed separately
Experiment: Aqueous solubility of compound in phosphate buffer at 0.25 mg at pH 7.4 after 48 hrs by HPLC based shake flask method
Format: physicochemical
Conditions: not given

Structure (SMILES)	solubility thermodynamic at 48 h
O=C(CN1C(=O)Cc2c([nH]c3ccc(Br)cc23)-c2ccc(Cl)cc21)NCc1ccccc1	< 0.49 µM

System: Trypanosoma brucei brucei
Experiment: Antitrypanosomal activity against bloodstream forms of Trypanosoma brucei brucei 427 stably transfected with pHD449 plasmid assessed as parasite viability at 5 uM after 24 hrs by propidium iodide staining based flow cytometry
Format: functional
Conditions: not given

Structure (SMILES)	Activity
O=C(CN1C(=O)Cc2c([nH]c3ccc(Br)cc23)-c2ccc(Cl)cc21)NCc1cccnc1	59.4%
O=C(CN1C(=O)Cc2c([nH]c3ccc(Br)cc23)-c2ccc(Cl)cc21)NCc1ccncc1	49.1%

Target: Cyclin-dependent kinase 5/CDK5 activator 1 (Homo sapiens) (UniProt Q00535+Q15078)
Sequence (Q00535 whole entry): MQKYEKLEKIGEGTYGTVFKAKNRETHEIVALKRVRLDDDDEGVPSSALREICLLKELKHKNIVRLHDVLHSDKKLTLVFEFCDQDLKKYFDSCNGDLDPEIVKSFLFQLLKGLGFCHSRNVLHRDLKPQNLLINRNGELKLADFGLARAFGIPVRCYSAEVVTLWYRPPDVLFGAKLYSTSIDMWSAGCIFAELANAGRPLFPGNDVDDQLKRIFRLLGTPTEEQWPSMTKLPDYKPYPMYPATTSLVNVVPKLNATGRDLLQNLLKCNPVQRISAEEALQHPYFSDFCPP
Sequence (Q15078 99-307 partner limits assumed): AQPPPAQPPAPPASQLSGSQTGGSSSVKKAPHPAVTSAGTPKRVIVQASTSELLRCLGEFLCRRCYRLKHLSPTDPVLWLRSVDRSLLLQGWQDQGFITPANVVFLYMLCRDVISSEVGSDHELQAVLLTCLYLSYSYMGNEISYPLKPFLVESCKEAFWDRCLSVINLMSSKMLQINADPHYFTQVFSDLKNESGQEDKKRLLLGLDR
Experiment: Inhibition of human recombinant CDK5/p25 expressed in Escherichia coli at 10 uM using histone H1 as substrate after 30 mins by scintillation counting method
Conditions: not given
How it was run: as §2

Structure (SMILES)	inhibition
O=C(CN1C(=O)Cc2c([nH]c3ccc(Br)cc23)-c2ccc(Cl)cc21)NCc1ccccc1	inactive

Target: Dual specificity tyrosine-phosphorylation-regulated kinase 1A (Homo sapiens) (UniProt Q13627)
Experiment: Inhibition of GST-tagged human recombinant DYRK1A expressed in Escherichia coli at 10 uM after 30 mins by scintillation counting method
Conditions: not given
How it was run: as §2

Structure (SMILES)	inhibition
O=C(CN1C(=O)Cc2c([nH]c3ccc(Br)cc23)-c2ccc(Cl)cc21)NCc1ccccc1	inactive

System: not listed separately
Experiment: Inhibition of Leishmania infantum recombinant His-tagged TryS expressed in Escherichia coli BL21 (DE3) assessed as inorganic phosphate release after 15 mins by malachite green dye based end-point assay
Conditions: not given
How it was run: as §1

Structure (SMILES)	IC50
O=C(CN1C(=O)Cc2c([nH]c3ccc(Br)cc23)-c2ccc(Cl)cc21)NCc1cccnc1	11 µM
CNCCNC(=O)CN1C(=O)Cc2c([nH]c3ccc(C(F)(F)F)cc23)-c2ccccc21	0.35 µM
O=C(CN1C(=O)Cc2c([nH]c3ccc(Br)cc23)-c2ccc(Cl)cc21)NCc1ccncc1	1.2 µM
O=C(CN1C(=O)Cc2c([nH]c3ccc(Br)cc23)-c2ccc(Cl)cc21)NCc1cccc(Cl)c1	17 µM

Species on record: Sus scrofa
Experiment: Inhibition of porcine brain CK1delta/epsilon at 10 uM using CKS peptide as substrate after 30 mins by scintillation counting method
Conditions: not given
How it was run: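 Native porcine brain CK1δ/ε purified on axin 2-sepharose, assayed with 0.67 µg CKS peptide and 15 µM ATP, 30 min at 30 °C; phosphate incorporation captured on P81 paper, counted by scintillation, expressed as % of activity without inhibitor.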

Structure (SMILES)	inhibition
O=C(CN1C(=O)Cc2c([nH]c3ccc(Br)cc23)-c2ccc(Cl)cc21)NCc1ccccc1	inactive

Target: Dual specificity protein kinase CLK1 (Mus musculus) (UniProt P22518)
Sequence (P22518 whole entry, looked up): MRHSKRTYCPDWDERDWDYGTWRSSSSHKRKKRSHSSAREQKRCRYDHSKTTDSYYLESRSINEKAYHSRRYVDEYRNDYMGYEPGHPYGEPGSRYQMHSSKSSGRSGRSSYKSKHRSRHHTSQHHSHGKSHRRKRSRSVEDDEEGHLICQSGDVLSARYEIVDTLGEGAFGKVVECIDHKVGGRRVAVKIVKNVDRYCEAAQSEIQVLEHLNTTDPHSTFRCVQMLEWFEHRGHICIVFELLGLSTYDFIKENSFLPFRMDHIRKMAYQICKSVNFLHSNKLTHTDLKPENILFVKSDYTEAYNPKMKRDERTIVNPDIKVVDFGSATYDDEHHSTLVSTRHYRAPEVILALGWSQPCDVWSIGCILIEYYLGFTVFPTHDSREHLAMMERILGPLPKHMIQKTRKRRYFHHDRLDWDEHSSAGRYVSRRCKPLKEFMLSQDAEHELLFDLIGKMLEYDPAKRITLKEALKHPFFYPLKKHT
Experiment: Inhibition of GST-tagged mouse recombinant CLK1 expressed in Escherichia coli at 10 uM after 30 mins by scintillation counting method
Conditions: not given
How it was run: as §2

Structure (SMILES)	inhibition
O=C(CN1C(=O)Cc2c([nH]c3ccc(Br)cc23)-c2ccc(Cl)cc21)NCc1ccccc1	inactive

Target: CDK2/Cyclin A2 (Homo sapiens) (UniProt P24941+P20248)
Experiment: Inhibition of human recombinant CDK2/cyclin A at 10 uM using histone H1 as substrate after 30 mins by scintillation counting method
Format: protein-complex assay
Conditions: not given
How it was run: as §2

Structure (SMILES)	inhibition
O=C(CN1C(=O)Cc2c([nH]c3ccc(Br)cc23)-c2ccc(Cl)cc21)NCc1ccccc1	inactive

System: Leishmania infantum
Experiment: Inhibition of Leishmania infantum recombinant His-tagged TryS expressed in Escherichia coli BL21 (DE3) assessed as residual enzyme activity by measuring inorganic phosphate release at 30 uM after 15 mins by malachite green dye based end-point assay
Conditions: not given
How it was run: as §1

Structure (SMILES)	Activity
O=C(CN1C(=O)Cc2c([nH]c3ccc(Br)cc23)-c2ccc(Cl)cc21)NCc1ccccc1	50%
O=C(CN1C(=O)Cc2c([nH]c3ccc(Br)cc23)-c2ccc(Cl)cc21)NCc1ccc(C(F)(F)F)cc1	55.4%

System: not listed separately
Experiment: Selectivity index, ratio of EC50 for mouse J774 cells to EC50 for bloodstream forms of Trypanosoma brucei brucei 427 stably transfected with pHD449 plasmid
Format: toxicity, cell-based
Conditions: read-out: Ratio EC50

Structure (SMILES)	selectivity ratio
O=C(CN1C(=O)Cc2c([nH]c3ccc(Br)cc23)-c2ccc(Cl)cc21)NCc1ccccc1	1410
CNCCNC(=O)CN1C(=O)Cc2c([nH]c3ccc(C(F)(F)F)cc23)-c2ccccc21	1
O=C(CN1C(=O)Cc2c([nH]c3ccc(Br)cc23)-c2ccc(Cl)cc21)NCc1ccc(C(F)(F)F)cc1	> 18
O=C(CN1C(=O)Cc2c([nH]c3ccc(Br)cc23)-c2ccc(Cl)cc21)NCc1cccc(Cl)c1	91

System: not listed separately
Experiment: Inhibition of Trypanosoma cruzi recombinant His-tagged TryS expressed in Escherichia coli BL21 (DE3) assessed as inorganic phosphate release after 15 mins by malachite green dye based end-point assay
Conditions: not given
How it was run: as §1

Structure (SMILES)	IC50
O=C(CN1C(=O)Cc2c([nH]c3ccc(Br)cc23)-c2ccc(Cl)cc21)NCc1cccnc1	9 µM
O=C(CN1C(=O)Cc2c([nH]c3ccc(Br)cc23)-c2ccc(Cl)cc21)NCc1ccc(C(F)(F)F)cc1	9 µM
O=C(CN1C(=O)Cc2c([nH]c3ccc(Br)cc23)-c2ccc(Cl)cc21)NCc1cccc(Cl)c1	11 µM

System: Trypanosoma cruzi
Experiment: Inhibition of Trypanosoma cruzi recombinant His-tagged TryS expressed in Escherichia coli BL21 (DE3) assessed as residual enzyme activity by measuring inorganic phosphate release at 30 uM after 15 mins by malachite green dye based end-point assay
Conditions: not given
How it was run: as §1

Structure (SMILES)	Activity
O=C(CN1C(=O)Cc2c([nH]c3ccc(Br)cc23)-c2ccc(Cl)cc21)NCc1ccccc1	72.8%
CNCCNC(=O)CN1C(=O)Cc2c([nH]c3ccc(C(F)(F)F)cc23)-c2ccccc21	44.5%
O=C(CN1C(=O)Cc2c([nH]c3ccc(Br)cc23)-c2ccc(Cl)cc21)NCc1ccncc1	58.1%

System: Asteroidea
Experiment: Inhibition of M phase starfish oocytes CDK1/cyclin B at 10 uM using histone H1 as substrate after 30 mins by scintillation counting method
Conditions: not given
How it was run: as §2

Structure (SMILES)	inhibition
O=C(CN1C(=O)Cc2c([nH]c3ccc(Br)cc23)-c2ccc(Cl)cc21)NCc1ccccc1	inactive
